14 compounds from ChEMBL document CHEMBL1932994, “Structure-activity relationship studies of S1P agonists with a dihydronaphthalene scaffold” (Bioorg Med Chem Lett, 2012) can be followed below.

Structures are written as SMILES.

Data set [1] deals with Sphingosine 1-phosphate receptor 1 (Homo sapiens, UniProt P21453). In words: Agonist activity at human S1P1 receptor expressed in CHO cells assessed as induction of intracellular calcium level. The class given is functional, cell-based. The method in brief: (§1)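 Intracellular Ca²⁺ rise measured in CHO cells stably expressing human S1P₁ or S1P₃ receptor; EC₅₀ (nM) determined. Some values are the average of two assays.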
Chain of Sphingosine 1-phosphate receptor 1 (P21453 whole entry): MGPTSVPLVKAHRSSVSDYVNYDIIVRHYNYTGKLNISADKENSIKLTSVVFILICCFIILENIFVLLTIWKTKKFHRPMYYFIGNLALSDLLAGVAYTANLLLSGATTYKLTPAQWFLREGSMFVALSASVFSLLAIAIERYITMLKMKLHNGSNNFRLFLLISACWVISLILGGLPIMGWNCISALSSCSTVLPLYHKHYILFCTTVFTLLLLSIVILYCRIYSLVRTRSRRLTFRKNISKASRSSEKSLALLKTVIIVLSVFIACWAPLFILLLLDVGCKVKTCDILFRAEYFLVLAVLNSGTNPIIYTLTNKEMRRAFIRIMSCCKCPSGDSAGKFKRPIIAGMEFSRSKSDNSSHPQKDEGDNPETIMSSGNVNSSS
Background: Calcium assays in cells follow changes in intracellular calcium, usually with a dye or a luminescent sensor.

The target in data set [2] is Sphingosine 1-phosphate receptor 3 (Homo sapiens, UniProt Q99500). In words: Agonist activity at human S1P3 receptor expressed in CHO cells assessed as induction of intracellular calcium level. The class given is functional, cell-based. In outline: as §1
Chain of Sphingosine 1-phosphate receptor 3 (Q99500 whole entry): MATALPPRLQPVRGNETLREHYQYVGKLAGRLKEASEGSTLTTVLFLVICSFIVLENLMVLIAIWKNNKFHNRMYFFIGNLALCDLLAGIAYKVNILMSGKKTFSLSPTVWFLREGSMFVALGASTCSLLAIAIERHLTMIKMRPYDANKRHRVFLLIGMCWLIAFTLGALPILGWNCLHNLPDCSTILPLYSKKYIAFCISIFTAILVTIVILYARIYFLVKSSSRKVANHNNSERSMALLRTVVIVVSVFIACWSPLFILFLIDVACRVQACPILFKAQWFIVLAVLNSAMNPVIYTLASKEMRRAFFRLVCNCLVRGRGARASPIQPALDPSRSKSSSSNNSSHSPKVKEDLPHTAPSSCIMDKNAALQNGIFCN
The subject of data set [3] is Mus musculus. Nature of the data set: Immunomodulatory activity in po dosed mouse assessed as reduction in peripheral lymphocyte count measured after 4 hrs. The data set is classed as functional. The method in brief:
(§2)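 Mice dosed orally over a dose titration; peripheral blood lymphocytes counted 4 h or 24 h after dosing. Each point is the mean % decrease versus vehicle controls (n = 5 per group, treated and control). ED₅₀ (mg/kg) derived from the titration.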

Data set [4] relates to Plasma. Nature of the data set: Plasma concentration in rat at 1 mg/kg, po. The data set is classed as ADME, organism-based. Also on record: dose 1 mg/kg, route oral. The following applies: in vivo.
Data set [5] in a line: AUC (0 to infinity) in rat at 1 mg/kg, po. The note with it: plasma. Also noted: time infinity, dose 1 mg/kg, route oral. The data set is classed as ADME, organism-based.
The nature of data set [6]: Tmax in rat at 1 mg/kg, po. Also on record: dose 1 mg/kg, route oral. The class given is ADME, organism-based. The following applies: in vivo.
The nature of data set [7]: Oral bioavailability in rat at 1 mg/kg. The class given is ADME, organism-based. The note with it: in vivo.
The nature of data set [8]: Half life in rat at 1 mg/kg, po. The following applies: in vivo. Also on record: dose 1 mg/kg, route oral. The class given is ADME, organism-based.
Data set [9] deals with Mus musculus. In words: Immunomodulatory activity in po dosed mouse assessed as reduction in peripheral lymphocyte count measured after 24 hrs. The data set is classed as functional. The method in brief: as §2
The nature of data set [10]: AUC (0 to infinity) in rat at 1 mg/kg, iv. The class given is ADME, organism-based. Also noted: time infinity, dose 1 mg/kg, route intravenous. The following applies: plasma.
A short description of data set [11]: Volume of distribution at steady state in rat at 1 mg/kg, iv. The data set is classed as ADME, organism-based. Also on record: dose 1 mg/kg, route intravenous. The note with it: in vivo, read-out: Vdss.
A short description of data set [12]: Half life in rat at 1 mg/kg, iv. The following applies: in vivo. The data set is classed as ADME, organism-based. Also noted: dose 1 mg/kg, route intravenous.
Data set [13] is described as follows: Total clearance in rat at 1 mg/kg, iv. The class given is ADME, organism-based. Also on record: dose 1 mg/kg, route intravenous. The following applies: in vivo.
For data set [14], the system named is CHO. In words: Selectivity ratio of EC50 for human S1P3 receptor expressed in CHO cells to EC50 for S1P1 receptor expressed in CHO cells. The data set is classed as cell-based. In outline:
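Ratio of EC₅₀ values from intracellular Ca²⁺ stimulation assays in CHO cells stably expressing human S1P₃ versus human S1P₁.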

Data set [15] in a line: Cmax in rat at 1 mg/kg, po. The data set is classed as ADME, organism-based. Also noted: dose 1 mg/kg, route oral. The note with it: in vivo.
Data set [16] in a line: AUC (0 to infinity) in rat at 1 mg/kg, po measured up to 24 hrs. The data set is classed as ADME, organism-based. Also on record: time infinity, dose 1 mg/kg, route oral. The note with it: plasma.
Data set [17] is described as follows: AUC (0 to infinity) in rat at 1 mg/kg, iv measured up to 24 hrs. The class given is ADME, organism-based. Also noted: time infinity, dose 1 mg/kg, route intravenous. The following applies: plasma.
Data set [18] can be described thus: Oral bioavailability in rat at 1 mg/kg measured up to 24 hrs. The data set is classed as ADME, organism-based. The note with it: in vivo.

As a reminder, the EC50 is the concentration at which the effect is half-maximal. The ED50 is the dose that gives a 50% effect, or the effect in half of the subjects. Consider `CC1=C(CN2CC(C(=O)O)C2)CCc2cc(OCCC(C)c3ccccc3)ccc21.Cl` (racemic), for which the EC50 in data set [1] was 0.6 nM; in data set [2], 22000 nM. For the same compound, the ED50 in data set [3] was above 0.3 mg/kg.

Broadly, the AUC(0-inf) is total exposure, with the tail of the curve extrapolated. Low values mean low exposure, high ones high exposure. Broadly, the Tmax is the time at which the peak concentration occurs. What is called half-life is the time needed for the level to fall by half in the phase considered. The low end stands for fast loss, the high end for slow loss. In the case of `CC1=C(CN2CC(C(=O)O)C2)CCc2cc(OCCCCc3ccccc3)ccc21`, in [4], the Cp is 53 ng/mL. Moreover, the AUC(0-inf) in [5] came out at 3800 ng·h/mL. For the same compound, in data set [6], the time to peak (Tmax) amounted to 4.7 h. For the same compound, the bioavailability in data set [7] stood at 85%. This compound also gave a half-life in [8] of 17 h.

Take `CC1=C(CN2CC(C(=O)O)C2)CCc2cc(OCCCc3cccc(F)c3)ccc21.Cl`: the ED50 in [9] amounted to 0.69 mg/kg; in [3] it was 0.15 mg/kg. For the same compound, the EC50 in data set [1] was determined as 4 nM; in data set [2], 3900 nM.

Turning to `CC1=C(CN2CC(C(=O)O)C2)CCc2cc(OCC(C)Cc3ccccc3)ccc21.Cl` (racemic), the EC50 in data set [1] was determined as 0.66 nM; in data set [2], 20800 nM. Further, the ED50 in data set [3] worked out at 0.19 mg/kg.

As usually defined, the clearance is the volume of plasma or blood freed of the substance per unit of time. Lower therefore signals a low capacity for elimination. One may read the Cmax as the highest concentration seen after dosing. `CC1=C(CN2CC(C(=O)O)C2)CCc2cc(OC[C@@H](C)Cc3ccc(Cl)cc3)ccc21.Cl` displayed a Cp in [4] of 87 ng/mL. Moreover, the AUC(0-inf) in [10] is 9000 ng·h/mL; in data set [5] it was 5500 ng·h/mL. Also, the Vd in data set [11] stood at 3.9 L/kg. The ED50 in [9] came to 0.095 mg/kg. Also, the half-life in [12] was 27 h; in [8], 20 h. The EC50 was found to be 0.55 nM in data set [1] and 8200 nM in data set [2]. Further, in [6], the Tmax amounted to 4.7 h. The compound also yielded a clearance in [13] of 2 mL/min/kg. For the same compound, in data set [7], the bioavailability was found to be 62%. Further, the Ratio EC50 in data set [14] turned out to be 15000. Further, in [15], the highest concentration (Cmax) was 184 ng/mL.

On to `CC1=C(CN2CC(C(=O)O)C2)CCc2cc(OC[C@H](Cc3ccc(F)cc3)C(C)C)ccc21.Cl`, for which the 50% effective dose (ED50) in data set [9] was 0.68 mg/kg. The results for the 50% effective concentration (EC50) in [1] and in data set [2] were 4.5 nM and above 30000 nM, respectively.

`CC[C@H](COc1ccc2c(c1)CCC(CN1CC(C(=O)O)C1)=C2C)Cc1ccc(F)cc1.Cl`: in [9], the ED50 worked out at 0.77 mg/kg. Moreover, the EC50 in [1] came out at 1.1 nM; in data set [2], 29300 nM.

On to `CC1=C(CN2CC(C(=O)O)C2)CCc2cc(OCCCc3ccccc3F)ccc21.Cl`, for which the values for the ED50 in [9] and in [3] were 0.75 mg/kg and 0.13 mg/kg, respectively. Besides, the results for the EC50 in data set [1] and in [2] were 2.7 nM and 2900 nM, respectively.

In [4], `CC1=C(CN2CC(C(=O)O)C2)CCc2cc(OCCCc3ccc(F)cc3)ccc21.Cl` gave a Cp of 88 ng/mL. Moreover, the AUC(0-inf) in data set [10] is 5400 ng·h/mL; in [5], 5700 ng·h/mL. Moreover, the Vd in [11] was 5.3 L/kg. Moreover, the ED50 in data set [9] was 0.25 mg/kg; in [3] it was 0.055 mg/kg. Also, the half-life in [12] was 21 h; in data set [8], 24 h. In addition, the EC50 in data set [1] is 0.84 nM; in data set [2] it was 3200 nM. Further, in data set [6], the Tmax is 4.7 h. For the same compound, the clearance in data set [13] was found to be 3.2 mL/min/kg. Further, the bioavailability in data set [7] was determined as 106%. The compound further registered a peak concentration (Cmax) in data set [15] of 159 ng/mL.

`CC1=C(CN2CC(C(=O)O)C2)CCc2cc(OC[C@H](C)Cc3ccc(F)cc3)ccc21.Cl`: the ED50 in data set [9] worked out at 0.55 mg/kg. For the same compound, the EC50 in data set [1] came out at 0.85 nM; in data set [2], 11000 nM.

In the case of `CC1=C(CN2CC(C(=O)O)C2)CCc2cc(OCCCc3ccccc3)ccc21.Cl`, the EC50 amounted to 3 nM in data set [1] and 5000 nM in data set [2]. In data set [3], the ED50 came out at 0.4 mg/kg.

Regarding `CC1=C(CN2CC(C(=O)O)C2)CCc2cc(OC(C)CCc3ccccc3)ccc21` (stereo unspecified), the EC50 came to 20 nM in data set [1] and 14000 nM in [2].

`CC1=C(CN2CC(C(=O)O)C2)CCc2cc(OC[C@@H](C)Cc3ccc(F)cc3)ccc21.Cl` had a Cp in data set [4] of 69 ng/mL. For the same compound, in data set [11], the Vd was found to be 5.7 L/kg. Moreover, in data set [9], the ED50 turned out to be 0.22 mg/kg. In addition, the half-life is 19 h in data set [12] and 57 h in data set [8]. Further, the half-maximal effective concentration (EC50) is 0.37 nM in data set [1] and 9450 nM in [2]. Besides, the AUC(0-inf) in [16] was 2000 ng·h/mL; in data set [17] it was 2600 ng·h/mL. Further, the Tmax in data set [6] is 4.7 h. The clearance in data set [13] stood at 4 mL/min/kg. The compound also showed a Cmax in data set [15] of 103 ng/mL. Also, the bioavailability in data set [18] came out at 75%.

Turning to `CC1=C(CN2CC(C(=O)O)C2)CCc2cc(OCC(C)(C)Cc3ccccc3)ccc21`, the EC50 in [1] was 20 nM; in [2], above 30000 nM.
